IDH1 mut inh = inhibitors of IDH1 R132H reductase, primary screen, biochemical, plate reader, single point; diaphorase/resazurin fluorescence, 60 min; inhibition, % at 10 µM; Isocitrate dehydrogenase [NADP] cytoplasmic (Homo sapiens), O75874; hit rate 0.18% among 70,000; in the data active means inhibition above about 34%
Target sequence (O75874 whole entry R132H): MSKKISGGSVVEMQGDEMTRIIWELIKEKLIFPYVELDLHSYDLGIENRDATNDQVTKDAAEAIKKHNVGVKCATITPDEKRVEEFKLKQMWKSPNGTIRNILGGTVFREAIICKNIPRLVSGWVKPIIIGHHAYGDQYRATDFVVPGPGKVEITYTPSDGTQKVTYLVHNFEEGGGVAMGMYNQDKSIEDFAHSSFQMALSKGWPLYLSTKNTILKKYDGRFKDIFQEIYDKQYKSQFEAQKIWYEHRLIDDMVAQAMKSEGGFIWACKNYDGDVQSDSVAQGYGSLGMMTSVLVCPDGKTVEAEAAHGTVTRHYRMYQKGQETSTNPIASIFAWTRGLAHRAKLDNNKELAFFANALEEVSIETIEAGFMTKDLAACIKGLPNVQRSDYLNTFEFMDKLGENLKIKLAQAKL
Pf Dd2 growth = P. falciparum Dd2 growth inhibitors, primary screen, SYBR Green fluorescence, single dose replicates; 72 h; stronger effect = lower value; activity change, % at 10 µM; hit rate 2.3% among 94,000; AID 1159554, 2015; in the data active means activity change below about -80%
GASC1 inh = inhibitors of GASC-1 (KDM4C) histone demethylase, primary screen, biochemical, single concentration HTS. AID 720574, 2013. Lysine-specific demethylase 4C (Homo sapiens), Q9H3R0. hit rate 0.15% among 96,000. GST-KDM4C 2-372, H3K9me3 peptide, LANCE TR-FRET. inhibition, % at 12.5 µM;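 active means mean replicate inhibition above about 25%, with at least 55% of replicates also reaching it, limit read from the data, passing the limit was not always enough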
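System: N-terminal GST-fused human GASC-1 (KDM4C) fragment, residues 2-372 / Amount: 10 nM GST-KDM4C in enzyme reaction / Also added: H3K9me3 peptide with Fe(II)/2OG / Times: 30 min demethylation and 1 h detection at room temperature / Signal: LANCE TR-FRET / Read-out basis: Fall in 671/618 emission ratio as inhibition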
T cruzi growth-1 = T. cruzi intracellular proliferation inhibitors, primary screen, cell-based, beta-gal Tulahuen parasites, NIH3T3 host, luminescence; T. cruzi beta-gal in NIH3T3, GalScreen luminescence, 90 h; inhibition, % at 8.34 µM; hit rate 5.9% among 77,000; AID 624255, 2012;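 active means mean inhibition above about 93%, with at least 55% of replicates each passing it, limit read from the data, passing the limit was not always enough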
T cruzi growth-2 = T. cruzi intracellular proliferation inhibitors, confirmation, cell-based, NIH3T3 host, beta-gal parasite, luminescence, cherry-pick | AID 651739, 2012 | shares compounds with T cruzi growth-1 | hit rate 72% among 5,600 | T. cruzi beta-gal in NIH3T3, GalScreen luminescence, 90 h | inhibition, % at 8.35 µM;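 active means mean replicate inhibition above about 95% and at least 55% of replicates individually reaching it, limit read from the data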
T cruzi growth-3 = inhibitors of intracellular T. cruzi replication, confirmation, NIH3T3 host cells, beta-gal parasites, cherry-pick, set 2; shares compounds with T cruzi growth-1; T. cruzi beta-gal in NIH3T3, GalScreen luminescence, 90 h; inhibition, % at 2.09 µM; hit rate 21% among 5,600; AID 651740, 2012;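 active means mean inhibition above about 95%, with at least 55% of replicates also reaching it, limit read from the data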
NIH3T3 tox = cytotoxicity in mouse NIH/3T3 fibroblasts, confirmation, cytotoxicity control for T. cruzi proliferation inhibitor project, cell-based, cherry-pick, single point. hit rate 14% among 5,600. NIH/3T3 viability, CellTiter-Glo ATP luminescence, 90 h. cytotoxicity (signal decrease), % at 8.35 µM. AID 651742, 2012. shares compounds with T cruzi growth-1;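 active means mean signal decrease across replicates above about 35% based on untreated-well scatter, with enough replicates individually passing, limit read from the data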
3T3 cytotox 2 = NIH/3T3 fibroblast cytotoxicity, confirmation, cytotoxicity control, cell-based, cherry-pick, single point, set 2 | shares compounds with T cruzi growth-1 | NIH/3T3 viability, CellTiter-Glo ATP luminescence, 90 h | inhibition, % at 24.9 µM | hit rate 56% among 5,600 | AID 651744, 2012;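 active means mean loss of cell viability signal at or above a set limit, and enough replicates individually reaching it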
Of the large screens only hits and unclear results are named; the others gave an inactive call (follow-up assays come after a bar, where shown). Compounds with a hit are over-represented: about 5.9% of the library has one in this group of screens.

NS(=O)(=O)c1ccc(NC(=O)CN2CCN(C(=O)c3ccccc3)CC2)cc1	none (no result: Pf Dd2 growth, GASC1 inh, T cruzi growth-1)
N#C[C@@H]1[C@@H](c2ccc(C3=CCCCC3)cc2)[C@@H](CO)N1C(=O)NC1CCCCC1	T cruzi growth-1 98 (no result: IDH1 mut inh) | T cruzi growth-2 104 | T cruzi growth-3 inactive | NIH3T3 tox 54 | 3T3 cytotox 2 64
CCN(C[C@@H]1N[C@H](CO)[C@H]1c1ccc(C2=CCCC2)cc1)C(=O)c1ccncc1	none (no result: IDH1 mut inh)
Cc1ccc(S(=O)(=O)N(C)C[C@@H]2Oc3cc(-c4cccc(F)c4)ccc3S(=O)(=O)N([C@H](C)CO)C[C@@H]2C)cc1	T cruzi growth-1 127 (no result: IDH1 mut inh) | T cruzi growth-2 105 | T cruzi growth-3 inconclusive | NIH3T3 tox inconclusive | 3T3 cytotox 2 43
C/C=C/c1cnc2c(c1)C(=O)N([C@@H](C)CO)C[C@@H](C)[C@@H](CN(C)S(=O)(=O)c1ccc(F)cc1)O2	none
O=C(NC1CCC1)[C@@H]1[C@@H](CO)[C@@H]2Cn3c(ccc(-c4cccc(F)c4)c3=O)[C@H]1N2Cc1cocn1	T cruzi growth-1 100.4 (no result: IDH1 mut inh, Pf Dd2 growth) | T cruzi growth-2 inactive | T cruzi growth-3 inactive | NIH3T3 tox inactive | 3T3 cytotox 2 inactive
C[C@H](CO)N1C[C@H](C)[C@H](CN(C)C(=O)c2cccc(F)c2)Oc2cc(-c3cccc(F)c3)ccc2S1(=O)=O	none
Cc1sc2ncnc(SCC(=O)Nc3ccccc3-c3ccccc3)c2c1C	none (no result: Pf Dd2 growth, GASC1 inh, T cruzi growth-1)
Cc1ccc(S(=O)(=O)N2C[C@H](O)COC[C@H]3O[C@@H](CC(=O)N[C@@H]4CCN(Cc5ccccc5)C4)CC[C@@H]32)cc1	T cruzi growth-1 97.9 (no result: IDH1 mut inh) | T cruzi growth-2 inactive | T cruzi growth-3 inactive | NIH3T3 tox inactive | 3T3 cytotox 2 inactive
O=S(=O)(c1ccccc1F)N1C[C@H]2[C@@H](c3ccccc31)[C@@H](CO)N2Cc1ccc2c(c1)OCO2	T cruzi growth-1 98.7 (no result: IDH1 mut inh) | T cruzi growth-2 103.0 | T cruzi growth-3 100.4 | NIH3T3 tox inactive | 3T3 cytotox 2 inactive
C[C@H](CO)N1C[C@H](C)[C@@H](CN(C)Cc2ccc(C(F)(F)F)cc2)Oc2ccc(N(C)C)cc2CC1=O	T cruzi growth-1 132.7 | T cruzi growth-2 107.7 | T cruzi growth-3 96.9 | NIH3T3 tox inactive | 3T3 cytotox 2 71.9
CN(C)C(=O)c1ccc(-c2ccc3c(c2)[C@H]2[C@H](CCN2S(=O)(=O)c2ccccc2)[C@H](CO)N3)cc1	none (no result: IDH1 mut inh)
CCOc1ccc(Nc2ncnc3c2ncn3-c2ccc(OCC)cc2)cc1	none (no result: Pf Dd2 growth, GASC1 inh, T cruzi growth-1)
O=C1c2cccc3cccc(c23)C(=O)N1CCCSc1nnc(-c2ccncc2)n1-c1ccccc1	none (no result: Pf Dd2 growth, GASC1 inh, T cruzi growth-1)
Cn1c(SCC(=O)Nc2ccc(Cl)cc2)nnc1-c1ccc(Cl)c(Cl)c1	none (no result: Pf Dd2 growth, GASC1 inh, T cruzi growth-1)
COc1ccc(OC)c(NC(=O)Cn2cc(C(C)=O)c3ccccc32)c1	none (no result: Pf Dd2 growth, GASC1 inh, T cruzi growth-1)
CCCC#Cc1ccc2c(c1)O[C@@H](CN(C)Cc1cccnc1)[C@@H](C)CN([C@H](C)CO)S2(=O)=O	T cruzi growth-1 108.9 | T cruzi growth-2 101.1 | T cruzi growth-3 96.2 | NIH3T3 tox inconclusive | 3T3 cytotox 2 29.5
COCC#Cc1cnc2c(c1)C(=O)N([C@H](C)CO)C[C@H](C)[C@@H](CN(C)Cc1ccc(-c3ccccc3)cc1)O2	none (no result: IDH1 mut inh)
CC(C)CC#Cc1ccc([C@H]2[C@H](CO)N3CCCCN(C(=O)c4ccc5c(c4)OCO5)C[C@@H]23)cc1	none (no result: IDH1 mut inh)
COc1ccc(OC)c(NC(=O)COc2cc(C)c(Br)cc2C)c1	none (no result: Pf Dd2 growth, GASC1 inh, T cruzi growth-1)
CC(C)C#Cc1ccc([C@@H]2[C@@H](CO)N(C(=O)C3CCC3)[C@H]2C#N)cc1	T cruzi growth-1 100 (no result: IDH1 mut inh) | T cruzi growth-2 100 | T cruzi growth-3 inactive | NIH3T3 tox inactive | 3T3 cytotox 2 31

Screening data from PubChem BioAssay.
